The values that follow come from ChEMBL document CHEMBL4261600 (Eur J Med Chem, 2018).

The structures appear in SMILES notation. Calls of active or inactive are those of the source.

The target of series [1] is MAP/microtubule affinity-regulating kinase 4 (Homo sapiens) (UniProt Q96L34). The series is described as follows: Binding affinity to wild-type human partial length MARK4 (K29 to G340 residues) expressed in bacterial expression system assessed as remaining unbound target protein level at 1000 nM by Kinomescan method relative to control.
Series [2] has as its target Wee1-like protein kinase 2 (Homo sapiens) (UniProt P0C1S8). Put plainly: Binding affinity to wild-type human partial length WEE2 (M204 to K492 residues) expressed in bacterial expression system assessed as remaining unbound target protein level at 1000 nM by Kinomescan method relative to control.
The target in series [3] is Serine/threonine-protein kinase Chk2 (Homo sapiens) (UniProt O96017). Put plainly: Binding affinity to wild-type human partial length CHEK2 (S253 to E574 residues) expressed in bacterial expression system assessed as remaining unbound target protein level at 1000 nM by Kinomescan method relative to control.
Chain of Serine/threonine-protein kinase Chk2 (Homo sapiens) (O96017 whole entry, the tested form may be a part): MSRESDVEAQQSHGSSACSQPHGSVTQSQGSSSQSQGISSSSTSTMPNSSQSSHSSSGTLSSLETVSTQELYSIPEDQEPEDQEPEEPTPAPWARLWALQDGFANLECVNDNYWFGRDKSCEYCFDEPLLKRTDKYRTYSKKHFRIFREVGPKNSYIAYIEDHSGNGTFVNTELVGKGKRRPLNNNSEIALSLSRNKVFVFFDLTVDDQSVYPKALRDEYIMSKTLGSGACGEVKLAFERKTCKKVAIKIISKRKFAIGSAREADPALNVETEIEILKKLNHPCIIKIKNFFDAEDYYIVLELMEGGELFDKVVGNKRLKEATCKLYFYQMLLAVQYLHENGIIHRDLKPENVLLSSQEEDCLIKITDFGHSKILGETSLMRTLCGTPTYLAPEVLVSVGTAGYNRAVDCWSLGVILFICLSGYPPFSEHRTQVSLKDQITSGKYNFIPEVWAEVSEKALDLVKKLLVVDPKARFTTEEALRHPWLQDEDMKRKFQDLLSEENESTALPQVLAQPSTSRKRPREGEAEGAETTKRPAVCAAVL
Series [4] has as its system HL-60. Put plainly: Induction of apoptosis in human HL60 cells assessed as decrease in MCL-1 level after 2 hrs by immunoblotting analysis. It is filed as functional, cell-based.
Series [5] deals with Mast/stem cell growth factor receptor Kit (Homo sapiens), P10721 [D816V]. Put plainly: Binding affinity to human partial length KIT D816V mutant (I571 to D952 residues) expressed in bacterial expression system assessed as remaining unbound target protein level at 1000 nM by Kinomescan method relative to control. In short, it runs like this:
(§1)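 KINOMEscan competition-binding profiling across the panel of 468 kinases and mutants, with inhibitor tested at 1 μM. Binding is expressed as percent of control, with DMSO as the reference control.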

Series [6] in a line: Half life in beagle dog at 10 mg/kg, po by LC-MS/MS analysis. The class given is ADME, organism-based, Canis lupus familiaris. Conditions: in vivo.
Series [7] has as its system Proto-oncogene tyrosine-protein kinase receptor Ret (Homo sapiens), P07949 [M918T]. The series is described as follows: Binding affinity to human partial length RET M918T mutant (E713 to D1014 residues) expressed in bacterial expression system assessed as remaining unbound target protein level at 1000 nM by Kinomescan method relative to control. The gist of the method: as §1

In series [8] the test system is Mast/stem cell growth factor receptor Kit (Homo sapiens), P10721 [D816H]. Put plainly: Binding affinity to human partial length KIT D816H mutant (I571 to D952 residues) expressed in mammalian expression system assessed as remaining unbound target protein level at 1000 nM by Kinomescan method relative to control. In short, it runs like this:
as §1

Series [9] addresses Ephrin type-A receptor 2 (Homo sapiens) (UniProt P29317). Put plainly: Binding affinity to wild-type human partial length EPHA2 (T593 to V891 residues) expressed in bacterial expression system assessed as remaining unbound target protein level at 1000 nM by Kinomescan method relative to control.
Series [10] concerns the target Interleukin-1 receptor-associated kinase 1 (Homo sapiens) (UniProt P51617). Put plainly: Binding affinity to wild-type human partial length IRAK1 (R194 to S712 residues) expressed in mammalian expression system assessed as remaining unbound target protein level at 1000 nM by Kinomescan method relative to control. In short, it runs like this:
(§2)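 KINOMEscan binding panel of 468 kinases/mutants. Inhibitor was tested at a single concentration of 1 μM. Binding is reported as percent of control, defined relative to a DMSO control.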

For series [11], the target named is Serine/threonine-protein kinase PRP4 homolog (Homo sapiens) (UniProt Q13523). Put plainly: Binding affinity to wild-type human partial length PRP4 (D657 to I1007 residues) expressed in bacterial expression system assessed as remaining unbound target protein level at 1000 nM by Kinomescan method relative to control.
Series [12] relates to HL-60. The series is described as follows: Induction of apoptosis in human HL60 cells assessed as decrease in c-MYC level after 2 hrs by immunoblotting analysis. The class given is functional, cell-based.
A short description of series [13]: MRT (0 to t) in mouse at 3 mg/kg, iv by LC-MS/MS analysis. The class given is ADME, organism-based. Conditions: in vivo.
Series [14] deals with Tyrosine-protein kinase ABL1 (Homo sapiens), P00519 [F317L]. Put plainly: Binding affinity to human non-phosphorylated ABL1 F317L mutant (S229 to K512 residues) expressed in mammalian expression system assessed as remaining unbound target protein level at 1000 nM by Kinomescan method relative to control. In short, it runs like this:
as §1

In series [15] the target is Aurora kinase B (Homo sapiens) (UniProt Q96GD4). Put plainly: Binding affinity to wild-type human partial length AURKB (D25 to A303 residues) expressed in mammalian expression system assessed as remaining unbound target protein level at 1000 nM by Kinomescan method relative to control. The gist of the method: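 Profiled in a KINOMEscan binding panel with the inhibitor at a single concentration of 1 μM. Binding to each kinase was read out as percent of control, relative to a DMSO control. Strong binders were defined as those with a percent control value below 1.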
Chain of Aurora kinase B (Homo sapiens) (Q96GD4 whole entry, the tested form may be a part): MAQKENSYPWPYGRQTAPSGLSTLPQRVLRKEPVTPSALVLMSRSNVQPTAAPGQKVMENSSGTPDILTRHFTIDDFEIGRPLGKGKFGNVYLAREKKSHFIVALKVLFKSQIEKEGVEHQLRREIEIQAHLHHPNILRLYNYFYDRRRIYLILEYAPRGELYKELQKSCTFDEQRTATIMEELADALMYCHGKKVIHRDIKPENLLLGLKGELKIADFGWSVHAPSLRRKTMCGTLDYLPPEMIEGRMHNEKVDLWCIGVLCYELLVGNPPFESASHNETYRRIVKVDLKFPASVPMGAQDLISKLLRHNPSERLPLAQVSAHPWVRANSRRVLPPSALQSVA

Series [16] has as its target Glycogen synthase kinase-3 alpha (Homo sapiens) (UniProt P49840). The series is described as follows: Binding affinity to wild-type human full length GSK3A (M1 to S483 residues) expressed in bacterial expression system assessed as remaining unbound target protein level at 1000 nM by Kinomescan method relative to control. The gist of the method: (§3)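 KINOMEscan competition binding profile across a panel of 468 kinases and mutants, with the inhibitor tested at a single concentration of 1 μM. Binding is reported as percent of control, meaning signal relative to a DMSO control.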

Series [17] addresses MAP kinase-interacting serine/threonine-protein kinase 1 (Homo sapiens) (UniProt Q9BUB5). The series is described as follows: Binding affinity to wild-type human full length MKNK1 (M1 to L424 residues) expressed in mammalian expression system assessed as remaining unbound target protein level at 1000 nM by Kinomescan method relative to control. The gist of the method: (§4)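 Single-point competition binding screen across a panel of 468 kinases and mutants, with the inhibitor at 1 μM. Binding is read out as percent of a DMSO control, and targets below 1 percent control were classed as strong binders.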

In series [18] the test system is MV4-11. Put plainly: Cell cycle arrest in human MV4-11 cells increase in accumulation at G0/G1 phase at 0.01 to 0.03 uM after 24 hrs by propidium iodide/RNase staining based flow cytometric analysis.
The nature of series [19]: Cmax in Sprague-Dawley rat at 3 mg/kg, iv by LC-MS/MS analysis. It is filed as ADME, organism-based. The arrangement: dose 3 mg/kg, route intravenous. Conditions: in vivo.
Series [20] in a line: Cmax in Sprague-Dawley rat at 20 mg/kg, po by LC-MS/MS analysis. The class given is ADME, organism-based. On the set-up: dose 20 mg/kg, route oral. As to conditions: in vivo.
In series [21] the target is Cyclin-dependent kinase 15 (Homo sapiens) (UniProt Q96Q40). The series is described as follows: Binding affinity to wild-type human full length PFTAIRE2 (M1 to W384 residues) expressed in bacterial expression system assessed as remaining unbound target protein level at 1000 nM by Kinomescan method relative to control. The gist of the method:
as §3

For series [22], the target named is Tyrosine-protein kinase Lck (Homo sapiens) (UniProt P06239). The series is described as follows: Binding affinity to wild-type human partial length LCK (R207 to P509 residues) expressed in bacterial expression system assessed as remaining unbound target protein level at 1000 nM by Kinomescan method relative to control. In short, it runs like this: as §2
Chain of Tyrosine-protein kinase Lck (Homo sapiens) (P06239 2-509 limits assumed): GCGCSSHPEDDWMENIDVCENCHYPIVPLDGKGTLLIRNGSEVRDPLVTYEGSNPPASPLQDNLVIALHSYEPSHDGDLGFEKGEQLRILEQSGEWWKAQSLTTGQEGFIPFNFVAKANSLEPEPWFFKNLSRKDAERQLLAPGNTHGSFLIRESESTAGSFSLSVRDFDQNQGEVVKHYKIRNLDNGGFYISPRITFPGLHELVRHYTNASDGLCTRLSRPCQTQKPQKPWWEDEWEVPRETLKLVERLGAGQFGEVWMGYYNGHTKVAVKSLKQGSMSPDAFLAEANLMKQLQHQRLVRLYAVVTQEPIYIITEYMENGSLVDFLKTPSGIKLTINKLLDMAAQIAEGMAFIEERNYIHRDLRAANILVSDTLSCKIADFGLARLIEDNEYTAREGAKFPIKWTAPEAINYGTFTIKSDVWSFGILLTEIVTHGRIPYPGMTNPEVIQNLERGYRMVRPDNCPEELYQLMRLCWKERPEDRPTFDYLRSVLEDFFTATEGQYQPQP
The target in series [23] is Dual specificity mitogen-activated protein kinase kinase 1 (Homo sapiens) (UniProt Q02750). The series is described as follows: Binding affinity to wild-type human full length MEK1 (M1 to V393 residues) expressed in mammalian expression system assessed as remaining unbound target protein level at 1000 nM by Kinomescan method relative to control. The gist of the method: as §4

Chain of Wee1-like protein kinase 2 (Homo sapiens) (P0C1S8 whole entry, looked up, the tested form may be a part): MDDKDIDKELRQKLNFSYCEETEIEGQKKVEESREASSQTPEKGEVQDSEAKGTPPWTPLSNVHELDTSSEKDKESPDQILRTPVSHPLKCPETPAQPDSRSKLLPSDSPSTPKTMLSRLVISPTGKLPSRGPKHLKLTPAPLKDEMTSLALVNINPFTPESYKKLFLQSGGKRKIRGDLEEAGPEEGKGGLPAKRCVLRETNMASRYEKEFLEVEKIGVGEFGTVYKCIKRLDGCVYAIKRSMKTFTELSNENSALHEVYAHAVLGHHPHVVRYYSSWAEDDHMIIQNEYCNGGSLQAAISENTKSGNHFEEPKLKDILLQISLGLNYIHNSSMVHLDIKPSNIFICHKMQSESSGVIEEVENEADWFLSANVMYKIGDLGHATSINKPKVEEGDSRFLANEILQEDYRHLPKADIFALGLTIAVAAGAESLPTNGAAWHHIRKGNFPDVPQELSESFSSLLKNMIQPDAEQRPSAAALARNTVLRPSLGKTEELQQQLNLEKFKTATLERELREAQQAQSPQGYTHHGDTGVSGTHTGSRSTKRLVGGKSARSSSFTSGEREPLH
Chain of Cyclin-dependent kinase 15 (Homo sapiens) (Q96Q40 whole entry, the tested form may be a part): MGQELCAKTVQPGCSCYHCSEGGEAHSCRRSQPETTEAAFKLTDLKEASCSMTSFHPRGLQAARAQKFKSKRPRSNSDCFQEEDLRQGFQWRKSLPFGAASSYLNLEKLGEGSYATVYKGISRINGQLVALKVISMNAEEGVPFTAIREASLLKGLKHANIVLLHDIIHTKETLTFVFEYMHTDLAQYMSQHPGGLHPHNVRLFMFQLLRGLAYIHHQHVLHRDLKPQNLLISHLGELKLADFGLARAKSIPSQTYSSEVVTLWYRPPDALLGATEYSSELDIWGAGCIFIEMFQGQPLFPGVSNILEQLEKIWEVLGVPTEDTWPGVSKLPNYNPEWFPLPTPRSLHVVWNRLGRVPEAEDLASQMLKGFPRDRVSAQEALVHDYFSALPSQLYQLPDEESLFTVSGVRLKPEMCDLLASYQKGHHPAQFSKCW
Chain of Mast/stem cell growth factor receptor Kit (Homo sapiens), P10721 [D816V] (P10721 whole entry D816V, the tested form may be a part): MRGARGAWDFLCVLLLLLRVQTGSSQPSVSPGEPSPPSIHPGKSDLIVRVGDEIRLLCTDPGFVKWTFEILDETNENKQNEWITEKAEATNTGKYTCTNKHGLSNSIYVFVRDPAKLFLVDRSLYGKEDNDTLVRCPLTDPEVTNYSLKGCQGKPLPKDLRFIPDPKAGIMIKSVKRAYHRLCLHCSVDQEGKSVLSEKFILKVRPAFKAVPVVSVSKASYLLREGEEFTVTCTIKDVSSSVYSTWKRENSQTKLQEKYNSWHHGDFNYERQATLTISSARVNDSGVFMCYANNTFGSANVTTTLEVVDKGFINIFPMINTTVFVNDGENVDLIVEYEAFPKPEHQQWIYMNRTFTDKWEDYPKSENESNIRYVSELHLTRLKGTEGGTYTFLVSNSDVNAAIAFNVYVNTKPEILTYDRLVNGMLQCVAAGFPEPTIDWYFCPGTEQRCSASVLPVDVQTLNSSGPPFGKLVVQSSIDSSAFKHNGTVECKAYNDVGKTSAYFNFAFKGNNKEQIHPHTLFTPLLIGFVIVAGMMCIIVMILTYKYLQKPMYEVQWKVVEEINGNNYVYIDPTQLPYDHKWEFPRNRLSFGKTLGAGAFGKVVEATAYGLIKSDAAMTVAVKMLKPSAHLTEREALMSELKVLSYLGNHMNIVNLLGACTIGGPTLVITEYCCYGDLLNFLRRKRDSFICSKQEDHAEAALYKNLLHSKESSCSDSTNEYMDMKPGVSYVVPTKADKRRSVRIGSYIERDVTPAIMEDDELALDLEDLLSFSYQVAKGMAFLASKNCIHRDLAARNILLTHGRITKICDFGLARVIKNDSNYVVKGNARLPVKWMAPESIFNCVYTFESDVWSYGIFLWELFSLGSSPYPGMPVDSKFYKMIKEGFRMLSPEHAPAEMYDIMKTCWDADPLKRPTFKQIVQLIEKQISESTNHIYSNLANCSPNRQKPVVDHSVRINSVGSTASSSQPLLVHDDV
Chain of Tyrosine-protein kinase ABL1 (Homo sapiens), P00519 [F317L] (P00519 whole entry F317L, the tested form may be a part): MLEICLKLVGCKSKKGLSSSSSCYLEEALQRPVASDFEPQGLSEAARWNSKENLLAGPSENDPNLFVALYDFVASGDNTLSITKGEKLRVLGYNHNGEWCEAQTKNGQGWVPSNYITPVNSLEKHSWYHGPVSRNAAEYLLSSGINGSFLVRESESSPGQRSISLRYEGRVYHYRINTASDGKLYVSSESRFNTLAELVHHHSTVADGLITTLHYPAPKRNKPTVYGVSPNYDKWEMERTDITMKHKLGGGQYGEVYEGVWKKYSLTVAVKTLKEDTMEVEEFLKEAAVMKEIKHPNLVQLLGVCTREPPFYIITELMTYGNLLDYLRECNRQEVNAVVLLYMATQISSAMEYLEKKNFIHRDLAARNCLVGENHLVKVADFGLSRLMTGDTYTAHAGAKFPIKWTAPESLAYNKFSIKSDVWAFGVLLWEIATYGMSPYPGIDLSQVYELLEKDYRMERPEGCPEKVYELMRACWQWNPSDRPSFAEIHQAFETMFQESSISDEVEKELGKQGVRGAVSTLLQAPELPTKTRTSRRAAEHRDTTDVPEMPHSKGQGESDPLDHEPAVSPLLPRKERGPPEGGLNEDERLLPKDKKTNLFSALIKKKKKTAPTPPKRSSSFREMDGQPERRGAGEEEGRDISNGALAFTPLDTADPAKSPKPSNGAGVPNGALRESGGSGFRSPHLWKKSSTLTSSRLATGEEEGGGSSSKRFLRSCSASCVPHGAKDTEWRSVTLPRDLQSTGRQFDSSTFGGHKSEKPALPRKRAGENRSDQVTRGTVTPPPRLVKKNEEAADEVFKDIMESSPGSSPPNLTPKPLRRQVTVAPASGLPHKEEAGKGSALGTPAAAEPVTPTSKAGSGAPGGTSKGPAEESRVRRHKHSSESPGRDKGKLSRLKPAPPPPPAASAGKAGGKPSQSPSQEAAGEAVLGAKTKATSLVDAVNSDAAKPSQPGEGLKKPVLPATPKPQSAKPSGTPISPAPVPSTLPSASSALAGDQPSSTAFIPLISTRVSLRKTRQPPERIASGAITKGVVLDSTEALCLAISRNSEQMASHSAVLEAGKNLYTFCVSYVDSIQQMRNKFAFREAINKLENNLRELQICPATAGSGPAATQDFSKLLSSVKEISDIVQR
Chain of Glycogen synthase kinase-3 alpha (Homo sapiens) (P49840 2-483 limits assumed): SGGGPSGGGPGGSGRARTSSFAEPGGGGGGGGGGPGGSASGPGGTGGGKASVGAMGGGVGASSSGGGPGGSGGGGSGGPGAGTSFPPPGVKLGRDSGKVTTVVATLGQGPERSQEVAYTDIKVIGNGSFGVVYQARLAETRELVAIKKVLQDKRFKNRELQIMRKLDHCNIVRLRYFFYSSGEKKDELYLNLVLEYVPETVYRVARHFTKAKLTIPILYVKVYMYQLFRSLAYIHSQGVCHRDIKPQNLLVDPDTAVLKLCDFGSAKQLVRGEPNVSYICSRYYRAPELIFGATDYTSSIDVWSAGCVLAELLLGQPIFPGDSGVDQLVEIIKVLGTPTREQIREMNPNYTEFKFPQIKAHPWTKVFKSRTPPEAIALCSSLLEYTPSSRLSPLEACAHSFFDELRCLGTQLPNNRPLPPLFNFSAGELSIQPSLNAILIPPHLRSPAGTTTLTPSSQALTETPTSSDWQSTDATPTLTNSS

Usually half-life stands for how long it takes for the measured level to halve. A lower half-life goes with fast loss. As usually defined, the MRT last is a mean duration of stay, worked out from the concentration-time curve. The Cmax is the highest concentration seen after dosing. For `COCCN[C@H]1CC[C@H](Nc2cc(-c3csc(NCC4(C#N)CCOCC4)n3)c(Cl)cn2)CC1`, the Activity in series [1] was 87%; in series [2], 100%; in series [3] it was 90%; in series [4], “Dose-dependent effect”; in series [5], 87%; in series [7], 90%. In addition, the Activity in [8] was 72%; in series [9], 84%; in series [10], 57%; in series [11], 100%; in series [12], “Dose-dependent effect”; in series [14], 100%. Besides, the Activity in series [15] was found to be 100%; in series [16], 68%; in [17], 100%; in series [21] it was 66%; in series [22] it was 81%; in series [23], 100%. In series [6], this compound had a half-life of 20.4 h. In addition, the MRT last in [13] came to 1.25 h. Besides, the outcome in series [18] was Active. Also, the Cmax was determined as 1470 ng/mL in series [19] and 329 ng/mL in series [20].
